Assay results reported in publication PMC11814085 (Scientific Reports, 2025).
Square brackets hold non-standard residues; d marks the D form. Peptide text beside a SMILES is read from it. * marks the point of attachment. Dolaproine = CO[C@@H]([C@@H]1CCCN1)[C@@H](C)C(=O)O; Dil = CC[C@H](C)[C@H](NC)[C@@H](CC(=O)O)OC; Doe = c1ccc(C[C@H](N*)c2nccs2)cc1; X1 = C[C@@H](N*)[C@@H](O)c1ccccc1; NMeV = CN[C@H](C(=O)O)C(C)C

How the values were obtained:
[1] = test system: TNBC cell lines and LSECs; assay: GR analysis, comparison across cell lines/type; assay type: cell-based
[2] = test system: TNBC cancer cell lines and LSEC; assay: Cellular partitioning and in vitro therapeutic index across cell lines/type; assay type: in vitro ADME; conditions: range over cancer cell lines
MDA-MB-468 cells = assay: CTG assay in presence and absence of P-gp inhibitor; assay type: cell-based
Method in brief: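 MDA-MB-468 cells were seeded at their pre-optimized density and allowed to adhere for 24 h. They were then exposed continuously to 0–200nM test compound for 3 days, in parallel with and without 0.6 µM zosuquidar (P-gp inhibitor). Read-out was CellTiter-Glo 2.0 cellular ATP.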

MDA-MB-468 = assay: Live cell imaging of growth, fluorescent nuclear marker; assay type: cell-based; conditions: MDA-MB-468, highest doses
Method in brief: (§1)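 Cells were transfected with a red fluorescent nuclear marker. Growth in the presence of test compound was followed longitudinally by live-cell imaging of nuclei, as a check independent of the CellTiter-Glo endpoint.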

HCC1937 = assay: as above; assay type: cell-based
Method in brief: as §1

tubulin = conditions: cell free system; cited from earlier work
P-gp = conditions: read-out: P-gp inhibition Ki; cited from earlier work

## CC[C@H](C)[C@@H]([C@@H](CC(=O)N1CCC[C@H]1[C@H](OC)[C@@H](C)C(=O)N[C@@H](Cc1ccccc1)c1nccs1)OC)N(C)C(=O)[C@@H](NC(=O)[C@@H](NC)C(C)C)C(C)C [MMAD, Monomethyl auristatin D] (H-[NMeV]V[Dil][Dolaproine]-Doe)
[1]; media GR50, across cell lines/type
  GR50, fold lower than MMAE: 6-31 x
[2]
  in vitro therapeutic index (TI), ratio of intracellular GR50 in LSEC to that in the cancer cell lines: 12–244 x

## CC[C@H](C)[C@@H]([C@@H](CC(=O)N1CCC[C@H]1[C@H](OC)[C@@H](C)C(=O)N[C@H](C)[C@@H](O)c1ccccc1)OC)N(C)C(=O)[C@@H](NC(=O)[C@@H](NC)C(C)C)C(C)C [MMAE, Monomethyl auristatin E] (H-[NMeV]V[Dil][Dolaproine]-X1)
[1]; media GR50, LSECs versus cancer cell lines
  GR50 in LSECs, fold higher than in cancer cell lines: 3-21 x
[2]
  in vitro therapeutic index (TI), ratio of intracellular GR50 in LSEC to that in the cancer cell lines: 3-60 x
MDA-MB-468 cells; MDA-MB-468, with and without 0.6 µM Zosuquidar
  dose response in presence and absence of P-gp efflux pump inhibitor: nearly identical dose response
MDA-MB-468
  cell growth in live cell imaging: completely inhibited
HCC1937
  cell growth in live cell imaging: only marginal inhibition

## CC[C@H](C)[C@@H]([C@@H](CC(=O)N1CCC[C@H]1[C@H](OC)[C@@H](C)C(=O)N[C@@H](Cc1ccccc1)C(=O)O)OC)N(C)C(=O)[C@@H](NC(=O)[C@@H](NC)C(C)C)C(C)C [MMAF, monomethyl auristatin F] (H-[NMeV]V[Dil][Dolaproine]F-OH)
tubulin
  tubulin binding affinity, fold better than MMAE: ~ 5 x

## O[C@@H](COc1cccc2ncccc12)CN1CCN([C@@H]2c3ccccc3[C@@H]3[C@H](c4ccccc42)C3(F)F)CC1 [Zosuquidar]
MDA-MB-468 cells; auristatin free MDA-MB-468 cells, 0.6 µM
  effect of P-gp inhibitor by itself on cell growth: did not have undesired effect on cell growth
P-gp
  Ki: 60 nM
